The source of these data is ChEMBL document CHEMBL1122506, “Cardiac-slowing amidines containing the 3-thioindone group. Potential antianginal agents” (1983).

The species named for test [1] is Canis familiaris. Briefly: Percent decrease from initial heart rate (percent delta HR50/HR0 x 100) in dogs. The format is functional, Canis lupus familiaris. An outline of the steps: (§1)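 Triazine tachycardia in conscious dogs: carotid artery and jugular vein catheterized with heparinized saline; 18 h after surgery, triazine vasodilator U20388 12 mg/kg po; about 1 h later, dog in sling with arterial pressure and ECG monitored. Test agent infused iv at 0.8 (mg/kg)/min to 30 mg/kg total. D50 = dose giving 50% of maximal slowing in that animal; ΔHR50 = heart-rate change at D50; CS index = %ΔHR50/D50.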

The species named for test [2] is Canis familiaris. Briefly: Cardiac slowing index was measured for potency and efficacy. Format: functional, Canis lupus familiaris. An outline of the steps: as §1
For test [3], the system named is Canis familiaris. Briefly: Myocardial depression rating in anesthetized, ganglion-blocked dog; Weak activity.
For test [4], the species on record is Canis familiaris. Briefly: Relative activity (fraction of the most active compound 24) was determined. The format is functional, Canis lupus familiaris.
Test [5] concerns Canis familiaris. The test is described as follows: Change in heart rate at the above D50 dose in conscious dogs. The format is functional, Canis lupus familiaris. The essentials:
as §1

Test [6] concerns Canis familiaris. Briefly: Dose required to achieve 50 % of maximal cardiac slowing in triazine tachycardia test in conscious dog. The format is functional, Canis lupus familiaris. The essentials:
as §1

The subject of test [7] is Canis familiaris. The test is described as follows: Myocardial depression in anesthetized, ganglion-blocked dog; Moderate activity.

Molecules are shown by their SMILES.

As for `COc1ccc2[nH]cc(SCC/N=C3\CCCN3C)c2c1`, the “Delta HR50” value in the test filed under Canis familiaris [1] is given as 17.8%; in the test on Canis familiaris [5], -39 beats min-1. Further, in the test listed under Canis familiaris [2], the CS index was found to be 7.7. For the same molecule, the MD in the test on Canis familiaris [3] worked out at 2. For the same molecule, the Relative activity in the test listed under Canis familiaris [4] was determined as 0.24. The D50 with Canis familiaris [6] is 2.3 mg/kg.

Take `Cc1[nH]c2ccccc2c1SCCNC1=NCCN1C`: the figures for the “Delta HR50” value in the test filed under Canis familiaris [1] and in the test with Canis familiaris [5] were 19.5% and -37 beats min-1, respectively. The molecule also had a CS index in the test listed under Canis familiaris [2] of 7.5. For the same molecule, the MD with Canis familiaris [3] amounted to 2.5. The Relative activity in the test listed under Canis familiaris [4] is 0.23. Further, the D50 in the test on Canis familiaris [6] was 2.6 mg/kg.

Turning to `CN1CCC/C1=N\CCSc1cn(CC2CC2)c2ccccc12`, the “Delta HR50” value in the test filed under Canis familiaris [1] is 25.5%; in the test with Canis familiaris [5], -60 beats min-1. In the test listed under Canis familiaris [2], this molecule had a CS index of 18.2. Besides, the MD in the test with Canis familiaris [3] stood at 2.5. In the test listed under Canis familiaris [4], this molecule had a Relative activity of 0.57. Also, the D50 with Canis familiaris [6] stood at 1.4 mg/kg.

As for `C#CCn1cc(SCC/N=C2\CCCN2C)c2ccccc21`, the figures for the “Delta HR50” value in the test listed under Canis familiaris [1] and in the test with Canis familiaris [5] were 21.6% and -46 beats min-1, respectively. The CS index in the test filed under Canis familiaris [2] came out at 19.6. Moreover, in the test on Canis familiaris [3], the MD was found to be 2.5. Moreover, the Relative activity in the test listed under Canis familiaris [4] worked out at 0.61. This molecule also showed a D50 with Canis familiaris [6] of 1.1 mg/kg.

As to `CN1CCC/C1=N/CCc1cn(Cc2ccccc2)c2ccccc12`, the “Delta HR50” value in the test filed under Canis familiaris [1] was 24.3%; in the test on Canis familiaris [5], -52 beats min-1. Moreover, the CS index in the test listed under Canis familiaris [2] is given as 9.3. For the same molecule, the Relative activity in the test filed under Canis familiaris [4] is 0.29. In addition, the D50 in the test with Canis familiaris [6] came to 2.6 mg/kg.

`CN1CCC/C1=N\CCSc1cn(Cc2ccccc2)c2ccccc12` registered an MD in the test on Canis familiaris [7] of 3.

For `CN1CCCN=C1NCCSc1c[nH]c2ccccc12`, the “Delta HR50” value in the test listed under Canis familiaris [1] is on record as 20%; in the test with Canis familiaris [5], -38 beats min-1. For the same molecule, in the test filed under Canis familiaris [2], the CS index came to 3.1. The Relative activity in the test filed under Canis familiaris [4] turned out to be 0.1. Besides, in the test on Canis familiaris [6], the D50 was 6.4 mg/kg.

`CN1CCCC/C1=N\CCSc1c[nH]c2ccccc12`: the “Delta HR50” value in the test filed under Canis familiaris [1] is reported as 22.4%; in the test on Canis familiaris [5], -51 beats min-1. For the same molecule, in the test listed under Canis familiaris [2], the CS index came to 7.5. Moreover, the MD with Canis familiaris [3] came to 2.5. This molecule displayed a Relative activity in the test filed under Canis familiaris [4] of 0.23. In the test with Canis familiaris [6], this molecule gave a D50 of 3 mg/kg.

With `C=C(C)Cn1cc(SCC/N=C2\CCCN2C)c2ccccc21`, the “Delta HR50” value in the test filed under Canis familiaris [1] is on record as 20%; in the test on Canis familiaris [5], -42 beats min-1. Moreover, the CS index in the test listed under Canis familiaris [2] came to 4.5. In the test on Canis familiaris [3], this molecule returned an MD of 2.5. This molecule showed a Relative activity in the test listed under Canis familiaris [4] of 0.14. Besides, in the test on Canis familiaris [6], the D50 was determined as 4.4 mg/kg.

As to `C=CCN1CCC/C1=N\CCSc1c[nH]c2ccccc12`, the “Delta HR50” value in the test listed under Canis familiaris [1] is 12.4%; in the test with Canis familiaris [5], -22 beats min-1. Moreover, in the test listed under Canis familiaris [2], the CS index is recorded as 17.7. For the same molecule, the Relative activity in the test listed under Canis familiaris [4] came to 0.55. The molecule also had a D50 in the test on Canis familiaris [6] of 0.7 mg/kg.

Consider `CCc1ccc2[nH]cc(SCC/N=C3\CCCN3C)c2c1`, for which the “Delta HR50” value is 15.5% in the test filed under Canis familiaris [1] and -21 beats min-1 with Canis familiaris [5]. In the test filed under Canis familiaris [2], this molecule registered a CS index of 1.8. Besides, the Relative activity in the test listed under Canis familiaris [4] amounted to 0.06. The D50 in the test on Canis familiaris [6] was found to be 8.6 mg/kg.

Regarding `C#CCn1c(C)c(SCC/N=C2\CCCN2C)c2ccccc21`, the figures for the “Delta HR50” value in the test filed under Canis familiaris [1] and in the test on Canis familiaris [5] were 18.5% and -20 beats min-1, respectively. Besides, in the test listed under Canis familiaris [2], the CS index is on record as 3.4. This molecule also gave a Relative activity in the test filed under Canis familiaris [4] of 0.11. For the same molecule, the D50 with Canis familiaris [6] was 5.5 mg/kg.

As to `CCN1CC(CC/N=C2\CCCN2C)c2ccccc21` (stereo unspecified), the “Delta HR50” value in the test listed under Canis familiaris [1] is reported as 18.4%; with Canis familiaris [5] it was -45 beats min-1. The molecule further had a CS index in the test filed under Canis familiaris [2] of 5.6. In the test on Canis familiaris [3], this molecule registered an MD of 2. Also, the Relative activity in the test filed under Canis familiaris [4] is 0.17. Besides, the D50 in the test with Canis familiaris [6] was found to be 3.3 mg/kg.

In the case of `CN1CCN=C1NCCSc1c[nH]c2ccccc12`, the “Delta HR50” value in the test filed under Canis familiaris [1] is given as 19.9%; in the test on Canis familiaris [5], -38 beats min-1. In the test listed under Canis familiaris [2], this molecule had a CS index of 6.9. The molecule further had an MD in the test with Canis familiaris [3] of 2. The molecule also displayed a Relative activity in the test filed under Canis familiaris [4] of 0.22. In the test on Canis familiaris [6], this molecule registered a D50 of 2.9 mg/kg.

`CN1CCN=C1NCCc1c[nH]c2ccccc12`: the “Delta HR50” value in the test listed under Canis familiaris [1] is given as 20.5%; in the test on Canis familiaris [5], -47 beats min-1. In the test listed under Canis familiaris [2], this molecule displayed a CS index of 2.1. Besides, the MD in the test with Canis familiaris [3] stood at 2. The Relative activity in the test listed under Canis familiaris [4] came to 0.06. The molecule further had a D50 with Canis familiaris [6] of 9.7 mg/kg.

For `C=CCn1cc(SCC/N=C2\CCCN2C)c2ccccc21`, the “Delta HR50” value in the test listed under Canis familiaris [1] was 22.2%; with Canis familiaris [5], -52 beats min-1. In addition, the CS index in the test filed under Canis familiaris [2] is 22.2. The molecule further yielded an MD in the test on Canis familiaris [3] of 2. Besides, in the test listed under Canis familiaris [4], the Relative activity was 0.69. In the test on Canis familiaris [6], this molecule showed a D50 of 1 mg/kg.

With `C=CCn1cc(CC/N=C2/CCCN2C)c2ccccc21`, the “Delta HR50” value in the test listed under Canis familiaris [1] was 14.7%; in the test on Canis familiaris [5] it was -26 beats min-1. The molecule further came in with a CS index in the test filed under Canis familiaris [2] of 12.2. Besides, in the test filed under Canis familiaris [4], the Relative activity was 0.38. This molecule registered a D50 in the test with Canis familiaris [6] of 1.2 mg/kg.

For `CN1CCC/C1=N\CCSc1c[nH]c2ccc(Cl)cc12`, the “Delta HR50” value in the test listed under Canis familiaris [1] is 16.2%; in the test on Canis familiaris [5], -32 beats min-1. For the same molecule, the CS index in the test filed under Canis familiaris [2] is on record as 4.6. The same molecule displayed an MD in the test with Canis familiaris [3] of 2. This molecule also returned a Relative activity in the test listed under Canis familiaris [4] of 0.14. The molecule also showed a D50 with Canis familiaris [6] of 3.5 mg/kg.

Consider `CC(=NCCSc1c[nH]c2ccccc12)N(C)C`, for which the figures for the “Delta HR50” value in the test filed under Canis familiaris [1] and in the test on Canis familiaris [5] were 23% and -50 beats min-1, respectively. In the test listed under Canis familiaris [2], the CS index is listed as 11.5. Also, the MD in the test with Canis familiaris [3] was 2. Moreover, the Relative activity in the test filed under Canis familiaris [4] worked out at 0.36. Besides, in the test on Canis familiaris [6], the D50 came to 2 mg/kg.

Take `CN1CCC/C1=N/CCc1c[nH]c2ccccc12`: the “Delta HR50” value in the test listed under Canis familiaris [1] was 16%; with Canis familiaris [5] it was -28 beats min-1. The CS index in the test listed under Canis familiaris [2] turned out to be 4.7. In the test on Canis familiaris [3], the MD came to 2. In the test filed under Canis familiaris [4], this molecule registered a Relative activity of 0.15. In the test with Canis familiaris [6], this molecule had a D50 of 3.4 mg/kg.

As for `c1ccc2c(SCCNC3=NCCC3)c[nH]c2c1`, the “Delta HR50” value in the test filed under Canis familiaris [1] was 23%; with Canis familiaris [5] it was -51 beats min-1. Besides, in the test listed under Canis familiaris [2], the CS index is 6.2. For the same molecule, the Relative activity in the test filed under Canis familiaris [4] is listed as 0.19. For the same molecule, the D50 in the test on Canis familiaris [6] came to 3.7 mg/kg.

Consider `CN1CCC/C1=N\CCSc1cn(Cc2ccco2)c2ccccc12`, for which the “Delta HR50” value in the test listed under Canis familiaris [1] is 22.4%; in the test on Canis familiaris [5] it was -42 beats min-1. The same molecule displayed a CS index in the test listed under Canis familiaris [2] of 8.6. In the test listed under Canis familiaris [4], the Relative activity worked out at 0.27. Moreover, the D50 in the test with Canis familiaris [6] is 2.6 mg/kg. Further, the MD in the test on Canis familiaris [7] is listed as 3.5.

For `c1ccc(N2CCC/C2=N\CCSc2c[nH]c3ccccc23)cc1`, the “Delta HR50” value in the test listed under Canis familiaris [1] is recorded as 19.2%; with Canis familiaris [5], -40 beats min-1. Moreover, the CS index in the test filed under Canis familiaris [2] stood at 32. In addition, in the test on Canis familiaris [3], the MD is listed as 2.5. The molecule further displayed a Relative activity in the test listed under Canis familiaris [4] of 1. Further, in the test on Canis familiaris [6], the D50 was 0.6 mg/kg.

On to `CN1CCCCC/C1=N\CCSc1c[nH]c2ccccc12`, for which the “Delta HR50” value is 18.5% in the test filed under Canis familiaris [1] and -38 beats min-1 with Canis familiaris [5]. Further, the CS index in the test filed under Canis familiaris [2] is 1.3. In the test listed under Canis familiaris [4], this molecule registered a Relative activity of 0.04. Besides, in the test with Canis familiaris [6], the D50 came to 14.1 mg/kg.
